The values that follow come from ChEMBL document CHEMBL1129491, “Synthesis of non-nucleoside analogs of toyocamycin, sangivamycin, and ++thiosangivamycin: influence of various 7-substituents on antiviral activity” (J Med Chem, 1996).

The test system of test [1] is HFF. In words: Cytotoxicity against HFF cells, estimated by visual scoring of cells not affected by virus infection in the plaque reduction assay. It is filed as functional, cell-based. The settings on record: Homo sapiens. The procedure, abridged:
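Uninfected areas of HFF monolayers in the HCMV plaque-reduction assay examined at 35-fold magnification. Drug-induced cytopathology scored 0–4 on the day plaques were stained and counted.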

The subject of test [2] is Human alphaherpesvirus 1. Briefly: Antiviral activity against HSV-1 replication was evaluated by ELISA. The class given is functional, organism-based. The procedure, abridged:
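HSV-1 strain S-148 ELISA following Prichard and Shipman. Drug concentrations applied to infected cultures; percent inhibition regressed linearly against log concentration and IC50 read from the regression line. Acyclovir as positive control. Most assays averaged over two or more experiments, but HSV-1 ELISAs were run once.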
A general note: An ELISA detects its analyte on a solid surface through an enzyme-linked reagent.

Test [3] relates to Human betaherpesvirus 5. In words: Antiviral activity against Human Cytomegalovirus (HCMV) replication in a plaque reduction assay. The class given is functional, organism-based. The method in brief: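 Towne strain HCMV (plaque-purified P0) on HFF monolayers in MEM(E) with 10% FBS. Inoculum ca. 100 PFU per 0.2 mL; compounds dissolved in the overlay medium; plaques counted after staining. IC50 from linear regression of percent inhibition against log concentration. Ganciclovir as positive control; two or more experiments averaged.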
On the technique in general: Plaques are areas of infected cells; plaque reduction assays count them against a control.

The subject of test [4] is KB. Briefly: Cytotoxic activity tested against exponentially growing KB cells, determined by staining method. It is filed as functional, cell-based. Conditions: Homo sapiens. The method in brief:
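KB cells (human oral epidermoid carcinoma) kept in MEM(H) with 10% calf serum and tested while exponentially growing. Toxicity measured by a previously described staining method. IC50 from linear regression of percent inhibition against log drug concentration; two or more experiments averaged.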

Test [5] has as its system Human betaherpesvirus 5. In words: Antiviral activity in Human Cytomegalovirus Viral infection was evaluated by ELISA method. It is filed as functional, organism-based. The procedure, abridged: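 MRC-5 cells held overnight at 37 °C, then infected with Towne HCMV at moi 0.002 PFU/cell. After 1 h adsorption, up to 10 drug concentrations added in triplicate. Fixed with 95% EtOH after 6.5 days. Blocked, then mouse anti-HCMV monoclonal (1:400, 1 h) and peroxidase anti-mouse (1:1000, 2 h). Read at 450/570 nm, background subtracted; IC50 by log-linear regression.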

The subject of test [6] is L1210. Briefly: In vitro cytotoxicity against growth rate of L1210 cell at 100 uM was evaluated. The class given is functional, Mus musculus. The method in brief: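 L1210 murine leukemia cells in Fischer's medium with 10% heat-inactivated horse serum (56 °C, 30 min), exposed to 100 μM compound. Cells counted at 0, 24, 48, 72 and 96 h. Growth rate taken as the slope of semilog cell number versus time, expressed as percent of untreated control.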

Test [7] deals with L1210. In words: Inhibitory concentration required to decrease the growth rate of L1210 cells to one-half of the control rate. It is filed as functional, cell-based. Conditions: Mus musculus. The method in brief:
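L1210 cells in Fischer's medium with 10% heat-inactivated horse serum, counted at 0, 24, 48, 72 and 96 h across selected compound concentrations. Growth rate is the semilog slope as percent of control. IC50 is the concentration that halves the growth rate; '>' values give the highest concentration tested.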

SMILES strings stand for the structures. Bounds are passed on as bounds.

`Cc1ccccc1Cn1cc(C(N)=O)c2c(N)ncnc21`: the IC50 (in general, the concentration that inhibits the measured activity by half) in test [1] is > 100 µM; in test [2], > 100 µM; in test [3] it was 15 µM; in test [4], > 100 µM.

Turning to `Cc1cccc(Cn2cc(C(=N)S)c3c(N)ncnc32)c1`, the concentration for half-maximal inhibition (IC50) in test [1] was 66 µM; in test [2], 15 µM; in test [3] it was 0.25 µM; in test [4], 30 µM.

With `COc1ccc(Cn2cc(C(N)=O)c3c(N)ncnc32)cc1`, the IC50 was > 32 µM in test [1], 35 µM in test [2], 13 µM in test [3] and 47 µM in test [4].

For the compound `Cn1cc(C#N)c2c(N)ncnc21`, the IC50 in test [2], in test [5], in test [3] and in test [4] was > 100 µM throughout. Moreover, in test [6], the Control was 87%.

Take `NC(=S)c1cn(COC(CO)CO)c2ncnc(N)c12`: the IC50 in test [1] was > 100 µM; in test [2], > 100 µM; in test [3], 6.2 µM; in test [4], > 100 µM.

As for `Cc1cccc(Cn2cc(C(N)=O)c3c(N)ncnc32)c1`, the IC50 in test [1], in test [2], in test [3] and in test [4] was > 100 µM each time.

For the compound `NC(=O)c1cn([C@@H]2O[C@H](CO)[C@@H](O)[C@H]2O)c2ncnc(N)c12` [SANGIVAMYCIN], the results for the IC50 in test [1] and in test [4] were < 0.01 µM and 0.08 µM, respectively.

As for `CC(C)(C)c1ccc(Cn2cc(C#N)c3c(N)ncnc32)cc1`, the half-maximal inhibitory concentration (IC50) was > 32 µM in test [1], > 100 µM in test [2], 32 µM in test [3] and 3 µM in test [4].

Regarding `C=CCn1cc(C(N)=O)c2c(N)ncnc21`, the results for the IC50 in test [2], in test [3] and in test [4] were > 100 µM, > 100 µM and 100 µM, respectively. This compound also yielded a Control in test [6] of 66%.

In the case of `C=CCn1cc(C(N)=S)c2c(N)ncnc21`, the IC50 in test [2] was 4.5 µM; in test [3], 2.1 µM; in test [4] it was 19 µM; in test [7] it was 38 µM. Moreover, in test [6], the Control came to 0%.

Regarding `COc1ccc(Cn2cc(C#N)c3c(N)ncnc32)cc1`, the IC50 in test [1], in test [2], in test [3] and in test [4] was > 100 µM each time.

Regarding `CCCn1cc(C(N)=O)c2c(N)ncnc21`, the IC50 in test [2] was > 100 µM; in test [5], > 100 µM; in test [3], > 100 µM; in test [4], 100 µM; in test [7] it was 73 µM. In test [6], this compound had a Control of 0%.

As for `NC(=S)c1cn(COCCO)c2ncnc(N)c12`, the IC50 in test [1] is > 100 µM; in test [2] it was 21 µM; in test [3], 8.8 µM; in test [4] it was 115 µM.

`Cc1ccc(Cn2cc(C(=N)S)c3c(N)ncnc32)cc1`: the IC50 in test [1] is 100 µM; in test [2] it was 3.5 µM; in test [5] it was 0.15 µM; in test [3] it was 0.1 µM; in test [4] it was 65 µM; in test [7], > 10 µM. The compound further displayed a Control in test [6] of 92%.

With `NC(=S)c1c[nH]c2ncnc(N)c12`, the IC50 in test [1] was > 32 µM; in test [2], 35 µM; in test [3], 1.6 µM; in test [4] it was 25 µM.

As for `Cc1ccc(Cn2cc(C#N)c3c(N)ncnc32)cc1`, the IC50 in test [1], in test [2], in test [3] and in test [4] was > 100 µM each time. This compound displayed a Control in test [6] of 64%.

On to `NC(=S)c1cn([C@@H]2O[C@H](CO)[C@@H](O)[C@H]2O)c2ncnc(N)c12`, for which the IC50 in test [1] and in test [3] was 0.2 µM throughout.

For `COc1ccc(Cn2cc(C(=N)S)c3c(N)ncnc32)cc1`, the IC50 in test [1] was 66 µM; in test [2], 4 µM; in test [5] it was 0.5 µM; in test [3], 0.5 µM; in test [4], 28 µM.

As to `CC(C)(C)c1ccc(Cn2cc(C(N)=O)c3c(N)ncnc32)cc1`, the half-inhibitory concentration (IC50) in test [1] is 100 µM; in test [2], 50 µM; in test [3] it was 28 µM; in test [4] it was 0.9 µM.

As to `CC(C)(C)c1ccc(Cn2cc(C(=N)S)c3c(N)ncnc32)cc1`, the IC50 was > 100 µM in test [1], 15 µM in test [2], 1.5 µM in test [3] and 7 µM in test [4].

Regarding `CCCn1cc(C#N)c2c(N)ncnc21`, the IC50 in test [1] is > 100 µM; in test [2], > 100 µM; in test [3] it was 36 µM; in test [4], > 100 µM. Also, in test [6], the Control is on record as 74%.

Turning to `Cc1ccccc1Cn1cc(C(=N)S)c2c(N)ncnc21`, the IC50 is 66 µM in test [1], 0.9 µM in test [2], 0.1 µM in test [3] and > 17 µM in test [4].

With `NC(=S)c1cn(Cc2ccccc2)c2ncnc(N)c12`, the IC50 in test [1] was > 32 µM; in test [2], 7.4 µM; in test [5], 0.33 µM; in test [3] it was 0.36 µM; in test [4] it was 32 µM; in test [7] it was 70 µM. The Control in test [6] worked out at 0%.

Consider `N#Cc1c[nH]c2ncnc(N)c12` [TOYOCAMYCIN AGLYCONE], for which the IC50 in test [1] is 10 µM; in test [2], > 100 µM; in test [3], 3.9 µM; in test [4], 18 µM.

For `N#Cc1cn(Cc2ccccc2)c2ncnc(N)c12`, the half-inhibitory concentration (IC50) is > 100 µM in test [1], 90 µM in test [2], > 100 µM in test [3] and > 100 µM in test [4]. In test [6], this compound displayed a Control of 60%.

Take `Cc1ccccc1Cn1cc(C#N)c2c(N)ncnc21`: the IC50 in test [1] was > 100 µM; in test [2], > 100 µM; in test [5], 32 µM; in test [3] it was 3.4 µM; in test [4], > 100 µM.

Regarding `Cn1cc(C(N)=O)c2c(N)ncnc21`, the IC50 in test [2], in test [3] and in test [4] was > 100 µM each time. For the same compound, in test [6], the Control is 89%.

As to `CCCn1cc(C(=N)S)c2c(N)ncnc21`, the IC50 is 25 µM in test [1], 12 µM in test [2], 1.2 µM in test [3] and 17 µM in test [4]. In test [6], this compound yielded a Control of 79%.

As to `NC(=O)c1cn(Cc2ccccc2)c2ncnc(N)c12`, the IC50 was > 32 µM in test [1]; 33 µM in test [2]; > 100 µM in test [3]; 75 µM in test [4]; 16 µM in test [7]. Besides, in test [6], the Control is recorded as 0%.

Consider `N#Cc1cn([C@@H]2O[C@H](CO)[C@@H](O)[C@H]2O)c2ncnc(N)c12` [TOYOCAMYCIN], for which the figures for the IC50 in test [1] and in test [4] were < 0.01 µM and 0.03 µM, respectively.

Turning to `Cc1ccc(Cn2cc(C(N)=O)c3c(N)ncnc32)cc1`, the 50% inhibitory concentration (IC50) in test [1] is > 100 µM; in test [2], > 100 µM; in test [3], > 100 µM; in test [4], > 100 µM; in test [7], 20 µM. Besides, in test [6], the Control was 2%.

As for `Cn1cc(C(=N)S)c2c(N)ncnc21`, the IC50 in test [2] is 2.8 µM; in test [3], 1.2 µM; in test [4], 15 µM; in test [7], 38 µM. For the same compound, in test [6], the Control turned out to be 0%.

In the case of `C=CCn1cc(C#N)c2c(N)ncnc21`, the IC50 in test [2], in test [3] and in test [4] was > 100 µM in each case. In test [6], this compound displayed a Control of 75%.
